One assay relates to Staphylococcus sp. Nature of the assay: In vitro antimicrobial activity against Staphylococci. The assay is classed as functional, staphyl ococcus species. In a few lines:
(§1)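 Broth microdilution per NCCLS guidance. Serial dilutions of each agent in microtiter plates are inoculated with each organism to 10⁵ CFU/mL and incubated 18–22 h at 35 C in ambient air. MIC is the lowest concentration giving complete growth inhibition, judged by the unaided eye.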

In another assay the test system is Enterococcus sp. Nature of the assay: In vitro antimicrobial activity against Enterococci. It counts as functional. A digest of the protocol:
as §1

Another assay relates to Bacteria. Nature of the assay: In vitro antimicrobial activity against gram-negative organisms (10). It counts as functional. A digest of the protocol: as §1
Assay [1] in a line: The inhibitory activity of compound against MraY or MurG at 100 ug/mL; No Inhibition.
Assay [2] in a line: The inhibitory activity of compound against MraY or MurG at 50 ug/mL; No Inhibition.
Assay [3] can be described thus: The inhibitory activity of compound against MraY or MurG at 12.5 ug/mL; No Inhibition.
Assay [4] can be described thus: The inhibitory activity of compound against MraY or MurG at 25 ug/mL; No Inhibition.
The nature of assay [5]: The inhibitory activity of compound against MraY or MurG at 6.25 ug/mL; No Inhibition.
A short description of assay [6]: The inhibitory activity of compound against MraY or MurG at 100 ug/mL; Inhibit.
Assay [7] can be described thus: The inhibitory activity of compound against MraY or MurG at 50 ug/mL; Inhibit.

This note sets out measurements from ChEMBL document CHEMBL1145867, “Muraymycins, novel peptidoglycan biosynthesis inhibitors: synthesis and SAR of their analogues” (2003).

Structures are written as SMILES. Converted amounts (≈) assume the structure as drawn. The source made the active and inactive calls. The calls are words filed in the database; no cut-off is given here. Where only a bound is given, the exact number is not on record here.

As a reminder, the MIC is the lowest concentration that inhibits growth of the organism. A higher MIC goes with a need for much substance. With `COc1ccc(Cn2c(=O)ccn([C@@H]3OC([C@H](O)[C@H](NCCCNC(=O)[C@@H](CC(C)C)NC(=O)[C@H](CCCN=C(N)N)NC(=O)N[C@H](C(=O)O)C(C)C)C(=O)OC(C)(C)C)[C@@H](O[Si](C)(C)C(C)(C)C)[C@H]3O[Si](C)(C)C(C)(C)C)c2=O)cc1` (stereo not given in full), the MIC against Staphylococcus sp., in the assay on Enterococcus sp. and with Bacteria was > 128 µg/mL in each case.
`COc1ccc(Cn2c(=O)ccn([C@@H]3OC([C@H](O)[C@H](NCCCNC(=O)[C@@H](CC(=O)OCc4ccccc4)NC(=O)OCc4ccccc4)C(=O)OC(C)(C)C)[C@@H](O[Si](C)(C)C(C)(C)C)[C@H]3O[Si](C)(C)C(C)(C)C)c2=O)cc1` (stereo not given in full): the MIC in the assay on Staphylococcus sp. is > 128 µg/mL; against Enterococcus sp., 4 µg/mL (≈ 3.58 µM); in the assay on Bacteria it was > 128 µg/mL.
Consider `COc1ccc(Cn2c(=O)ccn([C@@H]3OC([C@H](O)[C@H](NCCCNC(=O)[C@@H](CC(C)C)NC(=O)OCc4ccccc4)C(=O)O)[C@@H](O)[C@H]3O)c2=O)cc1` (stereo not given in full), for which the MIC was > 128 µg/mL in the assay on Staphylococcus sp., 128 µg/mL (≈ 173 µM) in the assay with Enterococcus sp. and > 128 µg/mL with Bacteria.
Take `COc1ccc(Cn2c(=O)ccn([C@@H]3OC([C@H](O)[C@H](NCCCNC(=O)[C@H](NC(=O)OCc4ccccc4)C(O)C(C)C)C(=O)OC(C)(C)C)[C@@H](O[Si](C)(C)C(C)(C)C)[C@H]3O[Si](C)(C)C(C)(C)C)c2=O)cc1` (stereo not given in full): the results for the MIC with Staphylococcus sp., in the assay with Enterococcus sp. and against Bacteria were > 128 µg/mL, 128 µg/mL (≈ 123 µM) and > 128 µg/mL, respectively.
Take `COc1ccc(Cn2c(=O)ccn([C@@H]3OC([C@H](O)[C@H](NCCCNC(=O)[C@H](NC(=O)[C@H](CCC/N=C(\N)N[N+](=O)[O-])NC(=O)N[C@H](C(=O)OCc4ccccc4)C(C)C)C(O)C(C)C)C(=O)OC(C)(C)C)[C@@H](O[Si](C)(C)C(C)(C)C)[C@H]3O[Si](C)(C)C(C)(C)C)c2=O)cc1` (stereo not given in full): the MIC in the assay on Staphylococcus sp., against Enterococcus sp. and in the assay on Bacteria was > 128 µg/mL in each case.
On to `COc1ccc(Cn2c(=O)ccn([C@@H]3OC([C@H](O)[C@H](NCCCNC(=O)[C@@H](CC(C)C)NC(=O)[C@H](CCC/N=C(\N)N[N+](=O)[O-])NC(=O)N[C@H](C(=O)OCc4ccccc4)C(C)C)C(=O)OC(C)(C)C)[C@@H](O[Si](C)(C)C(C)(C)C)[C@H]3O[Si](C)(C)C(C)(C)C)c2=O)cc1` (stereo not given in full), for which the MIC with Staphylococcus sp., against Enterococcus sp. and with Bacteria was > 128 µg/mL throughout.
For `COc1ccc(Cn2c(=O)ccn([C@@H]3OC([C@H](O)[C@H](NCCCNC(=O)[C@@H](CCCCNC(=O)OCc4ccccc4)NC(=O)OCc4ccccc4)C(=O)OC(C)(C)C)[C@@H](O[Si](C)(C)C(C)(C)C)[C@H]3O[Si](C)(C)C(C)(C)C)c2=O)cc1` (stereo not given in full), the MIC in the assay on Staphylococcus sp., in the assay with Enterococcus sp. and against Bacteria was > 128 µg/mL throughout.
Consider `COc1ccc(Cn2c(=O)ccn([C@@H]3OC([C@H](O)[C@H](NCCCNC(=O)[C@H](N)CC(C)C)C(=O)OC(C)(C)C)[C@@H](O)[C@H]3O)c2=O)cc1` (stereo not given in full), for which the MIC in the assay with Staphylococcus sp., against Enterococcus sp. and against Bacteria was > 128 µg/mL in each case.
For the compound `COc1ccc(Cn2c(=O)ccn([C@@H]3OC([C@H](O)[C@H](NCCCNC(=O)[C@H](N)CCc4ccccc4)C(=O)OC(C)(C)C)[C@@H](O[Si](C)(C)C(C)(C)C)[C@H]3O[Si](C)(C)C(C)(C)C)c2=O)cc1` (stereo not given in full), the MIC against Staphylococcus sp., in the assay on Enterococcus sp. and in the assay with Bacteria was > 128 µg/mL throughout. The Inhibitory activity entry in assay [1], in assay [2], in assay [3], in [4] and in [5] was “inactive” in each case.
In the case of `COc1ccc(Cn2c(=O)ccn([C@@H]3OC([C@H](O)[C@H](NCCCNC(=O)[C@H](N)CC(=O)OCc4ccccc4)C(=O)OC(C)(C)C)[C@@H](O[Si](C)(C)C(C)(C)C)[C@H]3O[Si](C)(C)C(C)(C)C)c2=O)cc1` (stereo not given in full), the figures for the MIC against Staphylococcus sp., in the assay on Enterococcus sp. and against Bacteria were 16 µg/mL (≈ 16.3 µM), 4 µg/mL (≈ 4.06 µM) and 128 µg/mL (≈ 130 µM), respectively. Besides, the Inhibitory activity entry in assay [3], in assay [4] and in [5] was “inactive” each time. Besides, the Inhibitory activity entry in assay [6] and in assay [7] was “Inhibit” throughout.
In the case of `COc1ccc(Cn2c(=O)ccn([C@@H]3OC([C@H](O)[C@H](NCCCNC(=O)[C@@H](C)NC(=O)OCc4ccccc4)C(=O)OC(C)(C)C)[C@@H](O[Si](C)(C)C(C)(C)C)[C@H]3O[Si](C)(C)C(C)(C)C)c2=O)cc1` (stereo not given in full), the values for the MIC against Staphylococcus sp., in the assay with Enterococcus sp. and against Bacteria were > 128 µg/mL, 128 µg/mL (≈ 130 µM) and > 128 µg/mL, respectively.
As to `COc1ccc(Cn2c(=O)ccn([C@@H]3OC([C@H](O)[C@H](NCCCNC(=O)[C@@H](CCC(=O)OC(C)(C)C)NC(=O)OCc4ccccc4)C(=O)OC(C)(C)C)[C@@H](O[Si](C)(C)C(C)(C)C)[C@H]3O[Si](C)(C)C(C)(C)C)c2=O)cc1` (stereo not given in full), the MIC is 128 µg/mL (≈ 117 µM) in the assay on Staphylococcus sp., > 128 µg/mL against Enterococcus sp. and > 128 µg/mL against Bacteria.
Turning to `COc1ccc(Cn2c(=O)ccn([C@@H]3OC([C@H](O)[C@H](NCCCNC(=O)[C@@H](CCc4ccccc4)NC(=O)OCc4ccccc4)C(=O)OC(C)(C)C)[C@@H](O[Si](C)(C)C(C)(C)C)[C@H]3O[Si](C)(C)C(C)(C)C)c2=O)cc1` (stereo not given in full), the MIC was 128 µg/mL (≈ 119 µM) with Staphylococcus sp., 128 µg/mL (≈ 119 µM) against Enterococcus sp. and > 128 µg/mL against Bacteria.
Take `COc1ccc(Cn2c(=O)ccn([C@@H]3OC([C@H](O)[C@H](NCCCNC(=O)[C@@H](CC(C)C)NC(=O)OCc4ccccc4)C(=O)OC(C)(C)C)[C@@H](O)[C@H]3O)c2=O)cc1` (stereo not given in full): the MIC against Staphylococcus sp., with Enterococcus sp. and against Bacteria was > 128 µg/mL throughout.
As for `COc1ccc(Cn2c(=O)ccn([C@@H]3OC([C@H](O)[C@H](NCCCNC(=O)[C@@H](CC(C)C)NC(=O)[C@H](CCC/N=C(\N)N[N+](=O)[O-])NC(=O)N[C@H](C(=O)OCc4ccccc4)C(C)C)C(=O)O)[C@@H](O)[C@H]3O)c2=O)cc1` (stereo not given in full), the MIC against Staphylococcus sp., against Enterococcus sp. and in the assay on Bacteria was > 128 µg/mL in each case.
For `COc1ccc(Cn2c(=O)ccn([C@@H]3OC([C@H](O)[C@H](NCCCNC(=O)[C@H](N)CCC(=O)OC(C)(C)C)C(=O)OC(C)(C)C)[C@@H](O[Si](C)(C)C(C)(C)C)[C@H]3O[Si](C)(C)C(C)(C)C)c2=O)cc1` (stereo not given in full), the MIC in the assay with Staphylococcus sp., in the assay with Enterococcus sp. and in the assay with Bacteria was > 128 µg/mL each time. In addition, the Inhibitory activity result in [1], in assay [2], in assay [3], in assay [4] and in assay [5] was “inactive” throughout.
As for `CC(C)C(O)[C@@H](NC(=O)OCc1ccccc1)C(=O)NCCCN[C@H](C(=O)OC(C)(C)C)[C@@H](O)C1O[C@@H](n2ccc(=O)[nH]c2=O)[C@H](O[Si](C)(C)C(C)(C)C)[C@@H]1O[Si](C)(C)C(C)(C)C` (stereo not given in full), the MIC in the assay on Staphylococcus sp. is > 128 µg/mL; against Enterococcus sp., 64 µg/mL (≈ 69.4 µM); with Bacteria, > 128 µg/mL.
Take `COc1ccc(Cn2c(=O)ccn([C@@H]3OC([C@H](O)[C@H](NCCCNC(=O)[C@@H](CC(C)C)NC(=O)[C@H](CCCN=C(N)N)NC(=O)N[C@H](C(=O)O)C(C)C)C(=O)O)[C@@H](O)[C@H]3O)c2=O)cc1` (stereo not given in full): the MIC in the assay with Staphylococcus sp., against Enterococcus sp. and against Bacteria was > 128 µg/mL in each case. Further, the Inhibitory activity result in assay [1], in [2], in assay [3], in assay [4] and in assay [5] was “inactive” throughout.
In the case of `COc1ccc(Cn2c(=O)ccn([C@@H]3OC([C@H](O)[C@H](NCCCNC(=O)[C@H](NC(=O)[C@H](CCC/N=C(\N)N[N+](=O)[O-])NC(=O)N[C@H](C(=O)OCc4ccccc4)C(C)C)C(C)O)C(=O)OC(C)(C)C)[C@@H](O[Si](C)(C)C(C)(C)C)[C@H]3O[Si](C)(C)C(C)(C)C)c2=O)cc1` (stereo not given in full), the MIC is 128 µg/mL (≈ 97.4 µM) against Staphylococcus sp., 64 µg/mL (≈ 48.7 µM) with Enterococcus sp. and 64 µg/mL (≈ 48.7 µM) with Bacteria.
Take `COc1ccc(Cn2c(=O)ccn([C@@H]3OC([C@H](O)[C@H](NCCCNC(=O)[C@H](N)CC(C)C)C(=O)O)[C@@H](O)[C@H]3O)c2=O)cc1` (stereo not given in full): the minimum inhibitory concentration (MIC) in the assay with Staphylococcus sp. was > 128 µg/mL; with Enterococcus sp. it was 128 µg/mL (≈ 211 µM); with Bacteria, > 128 µg/mL.
